Compound activity from PubChem.
In the library only some 1.3% were active in any assay of this set; here they are far more common.
LYP inh 2 – PTPN22 phosphatase inhibitors, primary screen, biochemical, DiFMUP fluorescence, 2 µM. Tyrosine-protein phosphatase non-receptor type 22 (Homo sapiens), Q9Y2R2. 0.21% of 96,000 active. recombinant LYP catalytic domain. inhibition, % at 2 µM. AID 640, 2007;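 active = inhibition at 2 µM at or above a set limit, the screen mean plus 3 SD, cut at about 24% in these data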;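 also: 0% = DMSO with enzyme and 100% = enzyme fully blocked by orthovanadate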
LYP act – LYP phosphatase activators, primary screen, biochemical, DiFMUP fluorescence, 2 µM | Tyrosine-protein phosphatase non-receptor type 22 (Homo sapiens), Q9Y2R2 | recombinant LYP; 0 = plate median, 100 = signal doubled | activation, % at 2 µM | 0.11% of 96,000 active | AID 697, 2007;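 active = activation at 2 µM above a set limit, the mean plus 5 SD, cut at about 37% in these data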
EphB4 ephrin blk – EphB4-ephrin-B2 interaction antagonists, primary screen, biochemical, TNYL-RAW peptide probe, fluorescence polarization; AID 720, 2007; Ephrin type-B receptor 4 (Homo sapiens), P54760; inhibition, % at 7 µM; 0.15% of 97,000 active; EphB4 LBD / TNYL-RAW-Alexa532 peptide;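 active = inhibition above the screen-wide mean inhibition plus 3 SD, cut at about 15% in these data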;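 also: 0% = DMSO wells and 100% = excess unlabeled TNYL-RAW peptide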
Rev-RRE block – HIV-1 Rev-RRE binding inhibitors, primary screen, biochemical, FRET, protein-RNA interaction. Rev peptide-RRE RNA binding. inhibition, % at 8 µM. 0.79% of 97,000 active;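 active = inhibition above the screen-wide mean plus 3 SD, cut at about 35% in these data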;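 also: 0% = median DMSO wells and 100% = median Neomycin B control wells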
Target sequence (P05866 whole entry, looked up): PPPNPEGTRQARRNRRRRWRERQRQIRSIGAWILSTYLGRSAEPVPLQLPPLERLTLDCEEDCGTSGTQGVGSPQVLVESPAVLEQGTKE
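Test system – labelled RRE RNA duplex and labelled Rev peptide · Signal – fluorescein-to-Cy5 FRET, 480 nm excitation · Evaluation – % inhibition of FRET ratio versus controls · Benchmarks – DMSO low control, neomycin B high control · Incubation – 5 min RNA-compound premix plus 15 min binding step, 25 °C · Medium – HEPES pH 7.5 salt buffer with EDTA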
An asterisk follows results filed as active; [ ] = remark or other dose.

N#C/C(=C/c1ccc(N2CCCCC2)o1)c1cccc(F)c1 was read as LYP inh 2 -11.6, LYP act 12.8, EphB4 ephrin blk -6.7 and Rev-RRE block 98.7*[fluorescence artefact?].
O=C(CN(C1CCCCC1)S(=O)(=O)c1ccc(Cl)cc1)NCc1ccncc1 was read as LYP inh 2 9.7, LYP act -12.2, EphB4 ephrin blk -11.1 and Rev-RRE block 1.1.
`COc1cc(OC)c(C#N)c(S(=O)Cc2ccccc2)c1` (configuration not stated) gave LYP inh 2 -0.1, LYP act -1.3, EphB4 ephrin blk 6.3 and Rev-RRE block 8.2.
Screening Cc1ccc(C2/C(=C(\O)c3ccc4c(c3)OCCO4)C(=O)C(=O)N2CCCN(C)C)o1 (configuration not stated) returned LYP inh 2 -1.0, LYP act -2.2, EphB4 ephrin blk 12.0 and Rev-RRE block 11.6.
For O=c1[nH]c(=O)n(Cc2ccco2)c2c1C(C(F)(F)F)(C(F)(F)F)N=C(Cc1ccccc1)N2 the results were LYP inh 2 6.5, LYP act -4.9, EphB4 ephrin blk 3.1 and Rev-RRE block 6.6.
For CCn1nnc(NC(=O)c2cccc(-c3cc4ccccc4oc3=O)c2)n1 the results were LYP inh 2 1.5, LYP act -4.5, EphB4 ephrin blk 0.8 and Rev-RRE block 10.2.
`CC1CCCN(c2nc3ccccc3nc2C(C#N)S(=O)(=O)c2cccs2)C1` (configuration not stated) gave LYP inh 2 -13.7, LYP act 11.9, EphB4 ephrin blk 3.3 and Rev-RRE block 15.4.
CC(=Nc1ccc(O)cc1)c1sc2ccccc2c1O was read as LYP inh 2 5.8, LYP act -6.6, EphB4 ephrin blk 8.7 and Rev-RRE block 42.4*.
`Cc1cc(/C=C2\SC(=S)NC2=O)c(C)n1C1CC1` gave LYP inh 2 1.6, LYP act -2.6, EphB4 ephrin blk -0.3 and Rev-RRE block 65.1*.
For O=C(c1ccc(S(=O)(=O)N2CCCCC2)cc1)c1nnc(-c2ccc(Cl)cc2)o1 the results were LYP inh 2 7.5, LYP act -8.1, EphB4 ephrin blk 4.1 and Rev-RRE block 9.2.
For COC(=O)\C(C(C)=O)=C(/C=C/C=C/C=C/N(C)C)N(C)C the results were LYP inh 2 -8.0, LYP act 4.4, EphB4 ephrin blk 3.9 and Rev-RRE block 81.6*.
`COc1ccc(C2NC(=O)NC(O)(C(F)(F)F)C2C(=O)c2ccc(C)cc2)cc1` (configuration not stated) gave LYP inh 2 -15.8, LYP act 13.4, EphB4 ephrin blk -6.7 and Rev-RRE block 2.7.
For COC(=O)C1=C(CSc2nc3c(cc2C#N)CN(C)CC3)OC(N)=C(C#N)C1c1ccc(F)cc1 (configuration not stated) the results were LYP inh 2 -7.7, LYP act 9.4, EphB4 ephrin blk 8.7 and Rev-RRE block 65.1*.
For O=C(NC1CCCCC1)N(Cc1ccc(F)cc1)Cc1nc2ccccc2c(=O)[nH]1 the results were LYP inh 2 -4.4, LYP act 0.1, EphB4 ephrin blk -4.0 and Rev-RRE block 15.6.
CCCc1[nH]nc2c1C(c1ccc(OC)c(Cn3nnc4ccccc43)c1)C(C#N)=C(N)O2 (configuration not stated) was read as LYP inh 2 -6.5, LYP act 3.6, EphB4 ephrin blk 16.6* and Rev-RRE block 13.5.
`Nc1nnc(CCC2CCCCC2)s1` gave LYP inh 2 -2.9, LYP act 1.7, EphB4 ephrin blk 1.6 and Rev-RRE block 10.4.
Screening COc1ccc(-c2nn3c(-c4ccccc4)nnc3s2)cc1 returned LYP inh 2 1.7, LYP act -2.3, EphB4 ephrin blk 4.6 and Rev-RRE block -1.6.
O=C(NC1CCCCC1)C(c1cccs1)N(Cc1cccs1)C(=O)c1ccco1 (configuration not stated) was read as LYP inh 2 -7.3, LYP act 3.8, EphB4 ephrin blk 6.3 and Rev-RRE block 6.9.
Screening Cc1cc(-c2csc(N)n2)c(C)n1CCC(C)C returned LYP inh 2 28.2*, LYP act -28.6, EphB4 ephrin blk 5.7 and Rev-RRE block 16.7.
For COc1cc(/C=C(\C#N)C(=O)Nc2ccc(SC(F)F)cc2)cc(OC)c1OC the results were LYP inh 2 -0.3, LYP act -2.2, EphB4 ephrin blk 9.3 and Rev-RRE block 4.3.
For CNc1ccc(Br)cc(C(=O)/C=C/c2cc(OC)ccc2OC)c1=O the results were LYP inh 2 7.6, LYP act -9.2, EphB4 ephrin blk -1.3 and Rev-RRE block 54.6*.
`O=C1NC(=S)N/C1=C/c1ccc(-c2c(Br)cc([N+](=O)[O-])cc2Br)o1` gave LYP inh 2 16.9, LYP act -13.7, EphB4 ephrin blk 0.5 and Rev-RRE block 38.0*.
For O=c1[nH]c(Nc2ccc(F)cc2)cc2ccccc12 the results were LYP inh 2 5.9, LYP act -5.9, EphB4 ephrin blk 0.1 and Rev-RRE block 47.1*.
`COc1ccc2nc3sc(C(=O)NCc4cccs4)c(N)c3cc2c1` gave LYP inh 2 10.1, LYP act -9.9, EphB4 ephrin blk -3.5 and Rev-RRE block 39.7*.
O=C1CC(=O)N(Cc2ccco2)C(=S)N1 was read as LYP inh 2 -8.4, LYP act 5.5, EphB4 ephrin blk 0.5 and Rev-RRE block 76.8*.
For COc1c(/C=N/Nc2ccc([N+](=O)[O-])cc2[N+](=O)[O-])c(C)nn1-c1ccccc1 the results were LYP inh 2 8.0, LYP act -5.5, EphB4 ephrin blk 5.8 and Rev-RRE block 10.5.
`CC(C)COCC1CC2(CC(C)C(=O)CC2=O)C(=O)O1` (configuration not stated) gave LYP inh 2 2.0, LYP act -2.6, EphB4 ephrin blk -2.8 and Rev-RRE block 1.3.
`N#CC(C(=O)NCc1ccccc1)c1nc2ccccc2nc1N1CCCC1` (configuration not stated) gave LYP inh 2 -5.7, LYP act 5.0, EphB4 ephrin blk 0.7 and Rev-RRE block 61.8*.
Screening COc1cccc(C(=O)c2c[nH]c(C(=O)NCc3cccs3)c2)c1 returned EphB4 ephrin blk -4.2 and Rev-RRE block 2.1.
Screening CCOC(=O)C1=C(O)/C(=C/c2cc(OC)c(OC)c(OC)c2)SC1=Nc1ccc(OC)cc1 returned LYP inh 2 13.3, LYP act -11.5, EphB4 ephrin blk 4.2 and Rev-RRE block 1.2.
For Cc1c(C(=O)OC(C)CCN(C)C)oc2ccccc12 (configuration not stated) the results were LYP inh 2 -4.4, LYP act 1.7, EphB4 ephrin blk -0.5 and Rev-RRE block 141.3*[fluorescence artefact?].
`O=C1Cc2ccccc2C(=O)N1Cc1ccccc1` gave LYP inh 2 -10.1, LYP act 11.9, EphB4 ephrin blk 1.0 and Rev-RRE block 4.5.
`CN1CCCc2cc(C=O)ccc21` gave LYP inh 2 -30.1, LYP act 29.3, EphB4 ephrin blk -8.9 and Rev-RRE block 4.1.
Screening C=CCn1c(CNc2ccc(C)cc2)nnc1SCC(=O)N/N=C/c1ccc(O)cc1 returned LYP inh 2 -12.8, LYP act 9.5, EphB4 ephrin blk 1.0 and Rev-RRE block 6.8.
